Our source for the cytotoxicity values is ChEMBL document CHEMBL4513216, “Probing the Open Global Health Chemical Diversity Library for Multistage-Active Starting Points for Next-Generation Antimalarials” (ACS Infect Dis, 2020).

The series can be described thus: Toxicity liver stage against HepG2, at 10uM. The arrangement: test concentration 10 uM, cell line HepG2-A16-CD81EGFP. The note with it: human, HepG2-A16-CD81EGFP cells; read-out: INHIBITION
In kind it is cell-based. In outline:
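Uninfected HepG2-A16-CD81EGFP cells, 3 × 10^3 per well, 1536-well, plated on prespotted compound at 10 μM final, parasite-free screening media added to match infected plates; puromycin 10 μM positive, DMSO 0.5% negative; run in parallel with 48 h PbLuc assay at 37 °C, 5% CO2; viability by CellTiter-Glo luminescence, normalized to controls.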
`CC(C)[C@H](NC(=O)NC1CCS(=O)(=O)C1)C(=O)NCc1ccccc1Cl` (some centres not stated): the cytotoxicity at 10 µM came to 5.91%. As for `Cc1nnc(C(C)N2CCN(Cc3ccc4c(c3)OCO4)CC2)o1` (configuration not stated), the figure is -11.6%. As for `O=C(CSc1ccc2c(c1)OCCO2)NS(=O)(=O)c1ccccc1`, the figure is -2.56%; as for `CC(C)NC(=O)c1nc(Cn2c(C(F)F)nc3ccccc32)no1`, 9.34%; as for `COc1ccc(-c2noc(C3=NN(C)C(=O)CC3)n2)cc1OC`, -0.51%. With `Cn1cc(C(=O)NCc2cn3c(n2)CN(Cc2ccccn2)CC3)cn1`, the cytotoxicity at 10 µM is -13.7%.

Turning to `CSc1cccc(CN2CCC(CCC(=O)NCCN(C)C)CC2)c1`, the cytotoxicity at 10 µM is -11.9%. On to `O=C(CC1CCCC1)N1CCOC(c2nc(-c3ncccn3)no2)C1` (configuration not stated), for which the cytotoxicity at 10 µM is -13.2%. For `CC(=O)N1CCCc2sc(C(=O)Nc3ccc(C)nc3)nc21`, the cytotoxicity at 10 µM worked out at 7.46%. In the case of `O=C(CCN1CCOC(Cn2cccn2)C1)NC1CCCC1` (configuration not stated) it was 4.98%; in that of `CN1CCCN(C[C@@H]2CN(C(=O)CCc3cn[nH]c3)C[C@@H]2CO)CC1`, 2.72%; in that of `CC(=O)NC[C@H]1C[C@@H]2CCN1C[C@@H]2c1cc(-c2cccs2)nn1C`, -7.99%. Take `CC(=O)N1CCC(NC(C)c2cnn(-c3ccc(F)cc3F)c2C)CC1` (configuration not stated): the cytotoxicity at 10 µM is -6.4%. In the case of `CC(=O)N1CCC2(CCN(C(=O)c3ccc(F)c(C(F)(F)F)c3)CC2)C1` it was -80.4%; in that of `CN1C(=O)C2(CCN(S(C)(=O)=O)CC2)c2cc(F)ccc21`, -106%.

Regarding `Nc1cncc(C(=O)N2Cc3ccccc3OC3(CCOCC3)C2)c1`, the cytotoxicity at 10 µM worked out at 11.9%.

Turning to `Fc1cc(Cl)cnc1N1CCCC(c2nccn2CC2CC2)C1` (configuration not stated), the cytotoxicity at 10 µM turned out to be 4.8%. As for `O=C(Cc1ccsc1)N1Cc2nc(CN3CCCCC3)oc2C1`, the cytotoxicity at 10 µM is 7.19%. As for `O=C(CN1CCCC(c2ccn[nH]2)C1)Nc1nc2c(s1)CCCC2` (configuration not stated), the figure is -43.3%. As for `Cc1nc(C2CCCN2C(=O)Cc2ccc3c(c2)OCO3)nc(O)c1C` (configuration not stated), the figure is -34.9%. As for `Cc1nc(C(C)C)sc1C(=O)NCCn1nc2ccccn2c1=O`, the figure is -12%; as for `O=C(c1cc2c([nH]c1=O)CCC2)N1CCCCC1c1cccc(F)c1` (configuration not stated), -6.22%. On to `CC[C@@H]1N(Cc2ccsc2)CCC[C@]12CCC(=O)N2CCOC`, for which the cytotoxicity at 10 µM stood at 7.36%. In the case of `N#Cc1cccc(NC2CC(=O)N(Cc3ccccc3Cl)C2)n1` (configuration not stated) it was 4.37%; in that of `O=C(Nc1cccnc1-n1cc(Br)cn1)C1CCCC1`, -33.1%. In the case of `Cc1cccc(CN2CCOC(C)(C(=O)N3CCOCC3)C2)n1` (configuration not stated) it was -9.19%. As for `c1cnc(N2CC[C@@H](OCC3CC3)[C@@H]2Cc2cccnc2)nc1`, the figure is 3.26%. `CN1CCN(C(=O)C2CN(Cc3cc4ccccc4o3)CCN2)CC1` (configuration not stated): the cytotoxicity at 10 µM is -8.2%. As for `COC(=O)c1ccc(N2CCN(CCC#N)C(C)C2)cc1` (configuration not stated), the figure is -11.3%; as for `CNc1cc2c(nn1)CCN(C(=O)C1CCCc3ccccc31)C2` (configuration not stated), -17.2%. In the case of `COCC1CN(Cc2cc(C)on2)Cc2cn(C)nc21` (configuration not stated) it was -6.07%; in that of `O=C(NC1CC1)[C@H]1C[C@H]2OCC[C@H]2N(Cc2cccnc2)C1`, 0.698%. Take `COCCS(=O)(=O)NCc1ccc(N(C)C)c(C)c1`: the cytotoxicity at 10 µM was -8.35%. As to `CC(C)NC(=O)N1CCC2(CC(=O)N(c3cccc(F)c3)C2)C1` (configuration not stated), the cytotoxicity at 10 µM stood at 3.46%. On to `Cc1nc(CNC(=O)Nc2c(C)n[nH]c2C)cs1`, for which the cytotoxicity at 10 µM came out at 3.51%.

As for `CC1(C)CN(Cc2c[nH]c(CC3CCCC3)n2)CC[C@]1(C)O`, the cytotoxicity at 10 µM is 2.74%.

As for `COc1nccc(N2CC[C@H](CO)[C@@H](O)C2)c1C#N`, the cytotoxicity at 10 µM is -141%. In the case of `CNC(=O)CS(=O)(=O)Cc1ccc(OC)c(F)c1` it was -6.7%. `COc1ccccc1-c1ncc(CN2CCCC(CCC(N)=O)C2)s1` (configuration not stated): the cytotoxicity at 10 µM is -6.34%. As for `COCCN1CCn2c(nc3cc(C(=O)NC(C)C)ccc32)C1`, the cytotoxicity at 10 µM was 2.38%. In the case of `Cc1cnc(N2CCCC3(COCCN(c4ccc(C)nn4)C3)C2)nc1` (configuration not stated) it was -126%. With `Cc1ccccc1C(=O)N1CCCn2nnc(Cn3cccn3)c2C1`, the cytotoxicity at 10 µM was 9.94%.

With `CC(=O)N1CCCCC12CCCN(Cc1ccco1)C2` (configuration not stated), the cytotoxicity at 10 µM was 4.59%. As for `Cc1cnc2c(S(=O)(=O)NC(=O)C(C)OCC3CC3)cccc2c1` (configuration not stated), the cytotoxicity at 10 µM was -1%. As for `CN(Cc1ccnc2ccccc12)C1CCS(=O)(=O)C1` (configuration not stated), the figure is 4.36%.

Turning to `CC(C)(O)c1cc(CC2(NCc3ccccc3Cl)COC2)no1`, the cytotoxicity at 10 µM was determined as 2.63%. In the case of `Cc1cc(N2CCN(CCO)CC2)nc(-c2ccncc2)n1` it was -1.25%. In the case of `COc1ccccc1NC(=O)CSC1CCc2ccccc2NC1=O` (configuration not stated) it was 20%; in that of `CCCNC(=O)CCC(=O)Nc1cc2sc(C)nc2cc1OC`, 4.55%; in that of `COc1cccc(COCC(=O)NC(C(N)=O)c2ccccc2F)c1` (configuration not stated), -4.55%. As for `COc1cccc(-n2nnc(C(=O)N3CCCC(C)C3)c2C)c1` (configuration not stated), the figure is -5.33%; as for `CCCNC(=O)c1cc(C(C)C)nc(N2CCCCC2)n1`, 15.8%. Regarding `CCCC(O)CN1CC(C)(C)CN(C(=O)c2ccc(Cl)cc2)CC1=O` (configuration not stated), the cytotoxicity at 10 µM is 2.78%.

As to `Cc1ccc(N2CCCN(C(=O)CCc3ccsc3)CC2)nn1`, the cytotoxicity at 10 µM is -2.22%. As to `CCN1CCOC(CNCc2ccc(C)s2)C1` (configuration not stated), the cytotoxicity at 10 µM came to 2.35%. In the case of `COCCn1cc(CC(=O)Nc2nc[nH]n2)c2ccccc21` it was -0.145%; in that of `CN(Cc1ccncc1)C(=O)[C@H]1CSCN1C(=O)OC(C)(C)C`, -9.65%; in that of `COc1cc(C2CC(=O)Oc3cc(C)[nH]c(=O)c32)ccc1OC(F)F` (configuration not stated), 7.34%. In the case of `CN(CCCc1nccn1C)C(=O)C1CCN(C(=O)C2CCC2)CC1` it was -7.12%; in that of `Cc1nnc(CN(C)C2CCN(CCc3cccs3)C2)n1C` (configuration not stated), -3.67%; in that of `CSc1ccc(-c2noc(CN(CC(C)C)CC(C)C)n2)cc1`, -3.7%. With `CCNc1ncc(C(=O)NC(CC)c2ccnn2C)cn1` (configuration not stated), the cytotoxicity at 10 µM is -2.4%. In the case of `O=C(CCc1nccs1)N1CCCC(n2cccn2)C1` (configuration not stated) it was -14.4%; in that of `Cc1cn2c(n1)CCC(NC(=O)c1oc(Br)cc1C)C2` (configuration not stated), -20.8%; in that of `CS(=O)(=O)Cc1ccc(Cl)c(NCc2noc(C3CC3)n2)c1`, 6.95%. In the case of `C[C@H]1CN2C[C@H](O)CC2CN1Cc1ccc2nccnc2c1` (some centres not stated) it was -1.23%; in that of `Cn1cc(CN(C/C=C/c2ccccc2)C2CC2)cn1`, -10.1%; in that of `O=C(NCCCNc1ccccc1)c1scnc1Cl`, 1.83%. For `Cc1ccccc1COCCOCn1c(C)cc(=O)[nH]c1=O`, the cytotoxicity at 10 µM worked out at 2.56%. As for `Cc1ccc(S(=O)(=O)NC(=O)c2c(C)noc2C(C)C)cc1C`, the figure is -9.11%.

On to `Cc1ccc2nc(CSCC(=O)Nc3nnc(C(C)C)s3)cc(=O)n2c1`, for which the cytotoxicity at 10 µM is -4.44%. As for `Nc1nccc(C2CCCN2CCc2ccccc2)n1` (configuration not stated), the figure is 3.38%. With `CO[C@H]1CNC[C@@H]1NC(=O)c1cc(C)nc2c(C)c(C)ccc12`, the cytotoxicity at 10 µM stood at 0.936%. As for `Cc1cnc(N2CCC3(CC2)C(c2ccccc2)CC(=O)N3C)nc1` (configuration not stated), the figure is -4.35%; as for `O=C1CSC(C(F)(F)F)c2c(O)nn(C3CCCC3)c2N1` (configuration not stated), 3.49%; as for `CN1CCC2(CC1)CNC(=O)c1ccccc1O2`, -1.24%. In the case of `CCCc1nnc(N[C@H](C)c2ccc(OC)cc2)o1` it was -19.9%.

As for `Cc1ccc(Cl)cc1C(=O)N1CCC2(CC1)c1ccccc1[C@@H](N)[C@@H]2O`, the cytotoxicity at 10 µM is -13.8%. As to `COCC(=O)N[C@H](C(=O)NC(C)c1cccc(C)c1C)C(C)C` (some centres not stated), the cytotoxicity at 10 µM was 5.38%. As to `O=C(C1CC1)N1CCC2(CCCN2Cc2ccc(F)cc2)CC1`, the cytotoxicity at 10 µM turned out to be 3.35%.

In the case of `Cc1nnc(SCCNC(=O)Cn2cnc3ccccc3c2=O)s1`, the cytotoxicity at 10 µM stood at 4.79%. As for `Cc1ccc(NC2CCN(C(=O)c3cc(C(N)=O)cs3)CC2)nn1`, the figure is 2.94%; as for `CN(C)C(=O)CN1CCC2(CCN(C(=O)N(C)C)CC2)C1=O`, 0.611%; as for `O=C(CCCc1cccs1)N1CCC(N2CCNC2=O)CC1`, 2.83%. In the case of `CC(C)CN1CCC(NC(=O)c2ccc(F)cc2I)CC1` it was -33.9%; in that of `CCN(CC)CCC(=O)NCc1cc2n(n1)CCN(C(=O)N(C)C)C2`, -6.72%; in that of `N#Cc1ccc(CS(=O)(=O)NC(=O)COc2ccc3c(c2)CCC3)cc1`, 1.13%. As for `FC(F)Oc1ccc(CN2CCOC3(CCOCC3)C2)cc1Cl`, the figure is -6.58%.

As for `CCn1ccnc1CN1CCN(Cc2cc(C#N)ccc2F)CC1`, the cytotoxicity at 10 µM is -7.19%.

In the case of `Cc1noc(C)c1CN1C[C@H]2CN(Cc3cccc(F)c3)C[C@H]2C1`, the cytotoxicity at 10 µM was -114%. As for `O=C(c1cc(F)cc(F)c1)N1CCC2(CC1)CC2`, the figure is 5.04%. In the case of `O=C1Nc2ccccc2CC12CCN(CCO)C2` (configuration not stated) it was 6.62%; in that of `COc1cc(F)ccc1C(C(=O)O)N(C)Cc1ccon1` (configuration not stated), -5.31%; in that of `Fc1ccc(COCC2CCN(Cc3ccccn3)CC2)cc1`, -2.67%. On to `CN(Cc1nnc(C2CC2)o1)C1CCN(CCCc2cnn(C)c2)C1` (configuration not stated), for which the cytotoxicity at 10 µM was 5.27%. For the compound `COc1cc(CN2CCCCCC2c2cccs2)cc(OC)c1O` (configuration not stated), the cytotoxicity at 10 µM turned out to be 8.6%.

Turning to `CCN1CCN2CCCN(S(=O)(=O)c3ccc(C)cc3C)C2C1=O` (configuration not stated), the cytotoxicity at 10 µM was determined as 0.515%.
